In assay [1] the target is Tubulin alpha chain (Sus scrofa) (UniProt P02550). Description: Ability to inhibit 3[H]Colchicine binding to colchicine-binding domain of tubulin; Strong inhibition.
The test system of another assay is HT-29. Nature of the assay: In vitro cytotoxic activity against human HT-29 cell line of colorectal carcinoma. It counts as functional, cell-based. Put shortly:
(§1)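 Cells kept in RPMI-1640 with 5% fetal bovine serum; log-phase cells seeded at 5000 cells/mL/well, exposed to various drug concentrations for 72 h. Growth read by methylene blue dye assay; IC50 (50% growth inhibition versus control) derived graphically. Mean and SD of at least three independent experiments.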

Another assay addresses Tubulin (Bos taurus, UniProt Q6B856+Q862L2+Q862F3). Nature of the assay: Inhibitory concentration required against MAP-rich tubulin polymerization. It counts as functional.
The subject of the next assay is TSGH. Description: In vitro cytotoxic activity against human TSGH cell line of stomach carcinoma. It counts as functional, cell-based. A digest of the protocol:
as §1

The subject of assay [2] is KB. Nature of the assay: In vitro cytotoxic activity against human KB-VIN10 cell line overexpressing P-gp 170/MDR. It counts as functional, cell-based. Put shortly: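 Vincristine-selected P-gp170/MDR-overexpressing KB line, maintained with 10 nM vincristine, then grown drug-free for 3 days before use. Log-phase cells seeded at 5000 cells/mL/well, exposed 72 h to various drug concentrations; methylene blue dye readout, IC50 (50% growth inhibition versus control) taken graphically. Mean and SD, at least three independent experiments.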

For assay [3], the system named is KB. Nature of the assay: In vitro cytotoxic activity against human KB cell line of epidermoid carcinoma. It counts as functional, cell-based. Put shortly:
as §1

For assay [4], the target named is Tubulin alpha chain (Sus scrofa) (UniProt P02550). Nature of the assay: Ability to inhibit 3[H]Colchicine binding to colchicine-binding domain of tubulin; Weak inhibition.
For assay [5] the target is unchanged. Nature of the assay: Ability to inhibit 3[H]Colchicine binding to colchicine-binding domain of tubulin; effective inhibition.

We go through 17 compounds from ChEMBL document CHEMBL1137079, “Synthesis and structure-activity relationships of 3-aminobenzophenones as antimitotic agents” (J Med Chem, 2004).

The structures appear in SMILES notation.

Chain of Tubulin alpha chain (Sus scrofa) (P02550 whole entry, looked up, the tested form may be a part): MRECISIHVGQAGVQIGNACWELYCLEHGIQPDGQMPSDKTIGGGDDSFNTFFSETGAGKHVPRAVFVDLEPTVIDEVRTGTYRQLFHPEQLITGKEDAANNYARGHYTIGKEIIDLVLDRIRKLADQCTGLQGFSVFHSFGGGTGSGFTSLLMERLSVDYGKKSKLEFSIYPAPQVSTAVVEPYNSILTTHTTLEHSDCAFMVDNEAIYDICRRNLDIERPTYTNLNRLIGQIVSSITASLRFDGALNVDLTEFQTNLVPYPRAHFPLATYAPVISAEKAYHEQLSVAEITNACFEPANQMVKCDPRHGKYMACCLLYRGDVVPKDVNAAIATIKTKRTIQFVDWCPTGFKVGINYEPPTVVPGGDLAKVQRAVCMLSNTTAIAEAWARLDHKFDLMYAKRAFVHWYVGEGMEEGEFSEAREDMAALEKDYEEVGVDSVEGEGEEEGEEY

For the compound `COc1ccc(C(=O)c2cc(OC)c(OC)c(OC)c2)cc1N`, the inhibition result in assay [1] is listed as “Strong inhibition”. For the same compound, the IC50 in the assay on HT-29 was determined as 33 nM; on Tubulin it was 300 nM; in the assay on TSGH it was 33 nM; in the assay with KB [2], 31 nM; in the assay on KB [3], 32 nM.
Take `COc1ccc(N)cc1C(=O)c1cc(OC)c(OC)c(OC)c1`: the IC50 in the assay on HT-29 was found to be 400 nM; against Tubulin, 2900 nM; in the assay on TSGH, 497 nM; in the assay on KB [2], 324 nM; in the assay with KB [3] it was 306 nM. The inhibition result in assay [4] was “Weak inhibition”.
On to `COc1ccc(Cc2cc(OC)c(OC)c(OC)c2)cc1N`, for which the IC50 is over 10000 nM with HT-29; over 50000 nM at Tubulin; over 10000 nM in the assay with TSGH; over 10000 nM in the assay with KB [2]; over 10000 nM in the assay with KB [3].
For the compound `COc1cc(N)cc(C(=O)c2cc(OC)c(OC)c(OC)c2)c1`, the IC50 is 163 nM in the assay on HT-29; 2600 nM against Tubulin; 157 nM in the assay with TSGH; 307 nM in the assay on KB [2]; 590 nM in the assay on KB [3].
In the case of `COc1ccc(C(=O)c2cc(OC)c(OC)c(OC)c2)cc1O` [PHENSTATIN], the IC50 in the assay with HT-29 was 560 nM; against Tubulin, 400 nM; in the assay with TSGH it was 170 nM; with KB [2], 30 nM; with KB [3] it was 30 nM.
For `CCOc1ccc(C(=O)c2cc(OC)c(OC)c(OC)c2)cc1N`, the IC50 was determined as 45 nM in the assay on HT-29; 700 nM at Tubulin; 42 nM in the assay with TSGH; 40 nM with KB [2]; 59 nM in the assay on KB [3].
In the same order, the values of `COc1cc(C(=O)c2ccc(OC(C)C)c(N)c2)cc(OC)c1OC` are 1300 nM, 6400 nM, 900 nM, 800 nM and 900 nM.
Consider `COc1ccc(/C=C\c2cc(OC)c(OC)c(OC)c2)cc1N`, for which the IC50 with HT-29 came to 7.9 nM; with TSGH, 7.7 nM; with KB [2], 7.5 nM; with KB [3] it was 8.2 nM.
For `COc1cc(C(=O)c2cc(N)cc(Cl)c2)cc(OC)c1OC`, the half-inhibitory concentration (IC50) in the assay with HT-29 is 1900 nM; on Tubulin, 17000 nM; with TSGH, 1500 nM; in the assay with KB [2] it was 2900 nM; with KB [3], 1400 nM.
Take `COc1cc(C(=O)c2cc(N)ccc2Cl)cc(OC)c1OC`: the IC50 is 163 nM with HT-29; 600 nM against Tubulin; 157 nM in the assay on TSGH; 125 nM in the assay with KB [2]; 180 nM in the assay on KB [3]. Besides, in assay [5], the inhibition result was “effective inhibition”.
With `COc1cc(C(=O)c2ccc(Cl)c(N)c2)cc(OC)c1OC`, the IC50 in the assay on HT-29 is 4000 nM; at Tubulin, 11000 nM; in the assay with TSGH it was 4000 nM; in the assay with KB [2] it was 3800 nM; in the assay on KB [3] it was 800 nM.
`COc1cc(C(=O)c2cc(Cl)ccc2N)cc(OC)c1OC`: the IC50 with HT-29 was determined as 218 nM; against Tubulin, 100 nM; in the assay on TSGH, 185 nM; in the assay with KB [2], 162 nM; in the assay on KB [3], 195 nM.
As for `COc1cc(C(=O)c2ccc(Cl)cc2N)cc(OC)c1OC`, the IC50 worked out at 1000 nM with HT-29; 2700 nM on Tubulin; 800 nM in the assay on TSGH; 800 nM in the assay on KB [2]; 710 nM with KB [3].
Consider `COc1ccc(C(=O)c2cc(OC)c(OC)c(OC)c2)c(N)c1`, for which, in assay [1], the inhibition entry is recorded as “Strong inhibition”. For the same compound, the IC50 in the assay on HT-29 was found to be 42 nM; against Tubulin, 400 nM; in the assay with TSGH, 26 nM; with KB [2], 24 nM; with KB [3], 32 nM.
Consider `COc1ccc(/C=C\c2cc(OC)c(OC)c(OC)c2)cc1O` [COMBRETASTATIN A4], for which the IC50 came out at 260 nM in the assay on HT-29, 45 nM in the assay on TSGH, 2.4 nM in the assay on KB [2] and 2.1 nM in the assay on KB [3].
`COc1ccc(N)c(C(=O)c2cc(OC)c(OC)c(OC)c2)c1`: the IC50 was 148 nM in the assay with HT-29; 1000 nM on Tubulin; 100 nM with TSGH; 352 nM in the assay on KB [2]; 127 nM with KB [3].
For `CCCOc1ccc(C(=O)c2cc(OC)c(OC)c(OC)c2)cc1N`, in that order: 9000 nM, 42000 nM, 4800 nM, 8600 nM and 3800 nM.

A word on the IC50: it is the midpoint of a concentration-inhibition curve. Read a high IC50 as weaker potency.
